According to ChEMBL document CHEMBL5113397, “Identification, optimization, and biological evaluation of 3-O-β-chacotriosyl ursolic acid derivatives as novel SARS-CoV-2 entry inhibitors by targeting the prefusion state of spike protein” (Eur J Med Chem, 2022):
Activity calls are given as the source filed them. The rule behind the calls is not given here.

Assays:
SARS-CoV-2 [1] = assay: Antiviral activity against pseudovirus SARS-CoV-2 spike protein infected human HEK293T cells overexpressing ACE2 assessed as inhibition on pseudovirus infection at 10 uM incubated for 48 hrs by luciferase assay; assay type: functional; details: Severe acute respiratory syndrome coronavirus 2, HEK-293T
Summary of the method: (§1)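 S plasmid (wild type, or E484K, D614G or N501Y mutant) transfected into 293T cells; PsV-containing supernatant harvested at 48 h. 293T-ACE2 cells seeded 24 h ahead, then given an equal-volume mix of compound dilutions and PsV supernatant for 48 h. Cells lysed and luciferase activity quantified. Mean ± SD of three experiments.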

SARS-CoV-2 [2] = assay: Antiviral activity against pseudovirus SARS-CoV-2 spike protein infected human HEK293T cells overexpressing ACE2 assessed as inhibition on pseudovirus infection at 40 uM incubated for 48 hrs by luciferase assay; assay type: functional; details: Severe acute respiratory syndrome coronavirus 2, HEK-293T; summary of the method: as §1
SARS-CoV-2 [3] = assay: Antiviral activity against pseudovirus SARS-CoV-2 spike protein infected human HEK293T cells overexpressing ACE2 assessed as inhibition on pseudovirus infection incubated for 48 hrs by luciferase assay; assay type: functional, organism-based; details: Severe acute respiratory syndrome coronavirus 2, HEK-293T; summary of the method: as §1
SARS-CoV-2 [4] = assay: Antiviral activity against pseudotyped spike protein mutant P.10 SARS-CoV-2 Gamma variant infected human HEK293T cells overexpressing ACE2 assessed as inhibition on viral entry incubated for 48 hrs by luciferase assay; assay type: functional, organism-based, Severe acute respiratory syndrome coronavirus 2
SARS-CoV-2 [5] = assay: Antiviral activity against pseudovirus SARS-CoV-2 spike protein with E484K mutant infected human HEK293T cells overexpressing ACE2 assessed as inhibition on pseudovirus infection at 5 to 40 uM incubated for 48 hrs by luciferase assay; assay type: functional, organism-based; details: Severe acute respiratory syndrome coronavirus 2, dose 5-40 µM; summary of the method: as §1
SARS-CoV-2 [6] = assay: Antiviral activity against pseudovirus SARS-CoV-2 spike protein with N501Y mutant infected human HEK293T cells overexpressing ACE2 assessed as inhibition on pseudovirus infection at 5 to 40 uM incubated for 48 hrs by luciferase assay; assay type: functional, organism-based; details: Severe acute respiratory syndrome coronavirus 2, dose 5-40 µM; summary of the method: as §1
SARS-CoV-2 [7] = assay: Antiviral activity against SARS-CoV-2 VSV-G pseudotyped virus infected human HEK293T cells overexpressing ACE2 incubated for 48 hrs by luciferase assay; assay type: functional, organism-based; details: Severe acute respiratory syndrome coronavirus 2, HEK-293T
SARS-CoV-2 [8] = assay: Antiviral activity against pseudotyped spike protein mutant B.1.351 SARS-CoV-2 Beta variant infected human HEK293T cells overexpressing ACE2 assessed as inhibition on viral entry incubated for 48 hrs by luciferase assay; assay type: functional, organism-based, Severe acute respiratory syndrome coronavirus 2
SARS-CoV-2 [9] = assay: Antiviral activity against pseudovirus SARS-CoV-2 spike protein mutant Omicron variant infected human HEK293T cells overexpressing ACE2 assessed as inhibition on viral entry incubated for 48 hrs by luciferase assay; assay type: functional, organism-based, Severe acute respiratory syndrome coronavirus 2
SARS-CoV-2 [10] = assay: Antiviral activity against pseudovirus spike protein mutant B.1.617.2 SARS-CoV-2 Delta variant infected human HEK293T cells overexpressing ACE2 assessed as inhibition on viral entry incubated for 48 hrs by luciferase assay; assay type: functional, organism-based, Severe acute respiratory syndrome coronavirus 2
SARS-CoV-2 [11] = assay: Antiviral activity against pseudovirus SARS-CoV-2 spike protein with D614G mutant infected human HEK293T cells overexpressing ACE2 assessed as inhibition on pseudovirus infection at 5 to 40 uM incubated for 48 hrs by luciferase assay; assay type: functional, organism-based; details: Severe acute respiratory syndrome coronavirus 2, dose 5-40 µM; summary of the method: as §1
[12] = Selectivity index, ratio of CC50 for cytotoxicity against human HEK293T cells overexpressing human ACE2 to EC50 for antiviral activity against SARS-CoV-2 VSV-G pseudotyped virus infected human HEK293T cells overexpressing ACE2; assay type: toxicity, cell-based; details: read-out: Ratio CC50/EC50
SARS-CoV-2 [13] = assay: Antiviral activity against pseudotyped spike protein mutant B.1.1.7 SARS-CoV-2 Alpha variant infected human HEK293T cells overexpressing ACE2 assessed as inhibition on viral entry incubated for 48 hrs by luciferase assay; assay type: functional, organism-based, Severe acute respiratory syndrome coronavirus 2

| Structure (SMILES) | inhibition at 10 µM (SARS-CoV-2 [1]) [%] | inhibition at 40 µM (SARS-CoV-2 [2]) [%] | EC50 (SARS-CoV-2 [3]) [µM] | other results |
| --- | --- | --- | --- | --- |
| C[C@H]1[C@H](C)CC[C@]2(C(=O)Nc3ccc(-c4ccccc4)cc3)CC[C@]3(C)C(=CC[C@@H]4[C@@]5(C)CC[C@H](O[C@@H]6O[C@H](CO)[C@@H](O[C@@H]7O[C@@H](C)[C@H](O)[C@@H](O)[C@H]7O)[C@H](O)[C@H]6O[C@@H]6O[C@@H](C)[C@H](O)[C@@H](O)[C@H]6O)C(C)(C)[C@@H]5CC[C@]43C)[C@H]12 | 27.4 | 16.9 |  |  |
| C[C@H]1[C@H](C)CC[C@]2(C(=O)NCCc3ccccc3)CC[C@]3(C)C(=CC[C@@H]4[C@@]5(C)CC[C@H](O[C@@H]6O[C@H](CO)[C@@H](O[C@@H]7O[C@@H](C)[C@H](O)[C@@H](O)[C@H]7O)[C@H](O)[C@H]6O[C@@H]6O[C@@H](C)[C@H](O)[C@@H](O)[C@H]6O)C(C)(C)[C@@H]5CC[C@]43C)[C@H]12 | 49.5 | 28.2 |  |  |
| C[C@H]1[C@H](C)CC[C@]2(C(=O)Nc3ccc4ncccc4c3)CC[C@]3(C)C(=CC[C@@H]4[C@@]5(C)CC[C@H](O[C@@H]6O[C@H](CO)[C@@H](O[C@@H]7O[C@@H](C)[C@H](O)[C@@H](O)[C@H]7O)[C@H](O)[C@H]6O[C@@H]6O[C@@H](C)[C@H](O)[C@@H](O)[C@H]6O)C(C)(C)[C@@H]5CC[C@]43C)[C@H]12 | 33.1 | 27.4 |  |  |
| C[C@H]1[C@H](C)CC[C@]2(C(=O)Nc3ccc4ccccc4c3)CC[C@]3(C)C(=CC[C@@H]4[C@@]5(C)CC[C@H](O[C@@H]6O[C@H](CO)[C@@H](O[C@@H]7O[C@@H](C)[C@H](O)[C@@H](O)[C@H]7O)[C@H](O)[C@H]6O[C@@H]6O[C@@H](C)[C@H](O)[C@@H](O)[C@H]6O)C(C)(C)[C@@H]5CC[C@]43C)[C@H]12 | 14.5 | -7.27 |  |  |
| C[C@H]1[C@H](C)CC[C@]2(C(=O)Nc3ccccc3Cl)CC[C@]3(C)C(=CC[C@@H]4[C@@]5(C)CC[C@H](O[C@@H]6O[C@H](CO)[C@@H](O[C@@H]7O[C@@H](C)[C@H](O)[C@@H](O)[C@H]7O)[C@H](O)[C@H]6O[C@@H]6O[C@@H](C)[C@H](O)[C@@H](O)[C@H]6O)C(C)(C)[C@@H]5CC[C@]43C)[C@H]12 |  |  | 12.7 |  |
| COc1cccc(OC)c1NC(=O)[C@]12CC[C@@H](C)[C@H](C)[C@H]1C1=CC[C@@H]3[C@@]4(C)CC[C@H](O[C@@H]5O[C@H](CO)[C@@H](O[C@@H]6O[C@@H](C)[C@H](O)[C@@H](O)[C@H]6O)[C@H](O)[C@H]5O[C@@H]5O[C@@H](C)[C@H](O)[C@@H](O)[C@H]5O)C(C)(C)[C@@H]4CC[C@@]3(C)[C@]1(C)CC2 | 96.8 | 46.8 | 9.84 | EC50 (SARS-CoV-2 [4]): 2660 nM; inhibition (SARS-CoV-2 [5]): Active; inhibition (SARS-CoV-2 [6]): Active; EC50 (SARS-CoV-2 [7]): > 100 µM; EC50 (SARS-CoV-2 [8]): 11.6 µM; EC50 (SARS-CoV-2 [9]): 7.23 µM; EC50 (SARS-CoV-2 [10]): 1780 nM; inhibition (SARS-CoV-2 [11]): Active; selectivity ratio [12]: > 10.2; EC50 (SARS-CoV-2 [13]): 7.68 µM |
| C[C@H]1[C@H](C)CC[C@]2(C(=O)Nc3ccc4c(c3)OCCO4)CC[C@]3(C)C(=CC[C@@H]4[C@@]5(C)CC[C@H](O[C@@H]6O[C@H](CO)[C@@H](O[C@@H]7O[C@@H](C)[C@H](O)[C@@H](O)[C@H]7O)[C@H](O)[C@H]6O[C@@H]6O[C@@H](C)[C@H](O)[C@@H](O)[C@H]6O)C(C)(C)[C@@H]5CC[C@]43C)[C@H]12 | 30.4 | -2.49 |  |  |
| COc1ccccc1NC(=O)[C@]12CC[C@@H](C)[C@H](C)[C@H]1C1=CC[C@@H]3[C@@]4(C)CC[C@H](O[C@@H]5O[C@H](CO)[C@@H](O[C@@H]6O[C@@H](C)[C@H](O)[C@@H](O)[C@H]6O)[C@H](O)[C@H]5O[C@@H]5O[C@@H](C)[C@H](O)[C@@H](O)[C@H]5O)C(C)(C)[C@@H]4CC[C@@]3(C)[C@]1(C)CC2 |  |  | 10.7 | selectivity ratio [12]: 4.05 |
| O=C(/C=C/c1ccc(O)c2oc(-c3ccc(O)c(O)c3)cc12)O[C@H](Cc1ccc(O)c(O)c1)C(=O)O | 98.3 | 80.2 |  |  |
| C[C@H]1[C@H](C)CC[C@]2(C(=O)Nc3ccc(Cc4ccccc4)cc3)CC[C@]3(C)C(=CC[C@@H]4[C@@]5(C)CC[C@H](O[C@@H]6O[C@H](CO)[C@@H](O[C@@H]7O[C@@H](C)[C@H](O)[C@@H](O)[C@H]7O)[C@H](O)[C@H]6O[C@@H]6O[C@@H](C)[C@H](O)[C@@H](O)[C@H]6O)C(C)(C)[C@@H]5CC[C@]43C)[C@H]12 | 19.2 | 10.3 |  |  |
| C[C@H]1[C@H](C)CC[C@]2(C(=O)N3CCc4ccccc4C3)CC[C@]3(C)C(=CC[C@@H]4[C@@]5(C)CC[C@H](O[C@@H]6O[C@H](CO)[C@@H](O[C@@H]7O[C@@H](C)[C@H](O)[C@@H](O)[C@H]7O)[C@H](O)[C@H]6O[C@@H]6O[C@@H](C)[C@H](O)[C@@H](O)[C@H]6O)C(C)(C)[C@@H]5CC[C@]43C)[C@H]12 | 58.7 | 32.5 |  |  |
| C[C@H]1[C@H](C)CC[C@]2(C(=O)NCc3ccccc3)CC[C@]3(C)C(=CC[C@@H]4[C@@]5(C)CC[C@H](O[C@@H]6O[C@H](CO)[C@@H](O[C@@H]7O[C@@H](C)[C@H](O)[C@@H](O)[C@H]7O)[C@H](O)[C@H]6O[C@@H]6O[C@@H](C)[C@H](O)[C@@H](O)[C@H]6O)C(C)(C)[C@@H]5CC[C@]43C)[C@H]12 | 92.5 | 59.2 | 12 | EC50 (SARS-CoV-2 [7]): > 100 µM; selectivity ratio [12]: > 10 |
| C[C@H]1[C@H](C)CC[C@]2(C(=O)Nc3ccc4sccc4c3)CC[C@]3(C)C(=CC[C@@H]4[C@@]5(C)CC[C@H](O[C@@H]6O[C@H](CO)[C@@H](O[C@@H]7O[C@@H](C)[C@H](O)[C@@H](O)[C@H]7O)[C@H](O)[C@H]6O[C@@H]6O[C@@H](C)[C@H](O)[C@@H](O)[C@H]6O)C(C)(C)[C@@H]5CC[C@]43C)[C@H]12 | -21.7 | -31.8 |  |  |
| COc1ccc(CNC(=O)[C@]23CC[C@@H](C)[C@H](C)[C@H]2C2=CC[C@@H]4[C@@]5(C)CC[C@H](O[C@@H]6O[C@H](CO)[C@@H](O[C@@H]7O[C@@H](C)[C@H](O)[C@@H](O)[C@H]7O)[C@H](O)[C@H]6O[C@@H]6O[C@@H](C)[C@H](O)[C@@H](O)[C@H]6O)C(C)(C)[C@@H]5CC[C@@]4(C)[C@]2(C)CC3)cc1 | 85.7 | 36.3 | 11.8 | EC50 (SARS-CoV-2 [7]): > 100 µM; selectivity ratio [12]: > 10 |
| C[C@H]1[C@H](C)CC[C@]2(C(=O)NC(c3ccccc3)c3ccccc3)CC[C@]3(C)C(=CC[C@@H]4[C@@]5(C)CC[C@H](O[C@@H]6O[C@H](CO)[C@@H](O[C@@H]7O[C@@H](C)[C@H](O)[C@@H](O)[C@H]7O)[C@H](O)[C@H]6O[C@@H]6O[C@@H](C)[C@H](O)[C@@H](O)[C@H]6O)C(C)(C)[C@@H]5CC[C@]43C)[C@H]12 | 1.58 | 0.47 |  |  |
| C[C@H]1[C@H](C)CC[C@]2(C(=O)Nc3ccc4c(cnn4C)c3)CC[C@]3(C)C(=CC[C@@H]4[C@@]5(C)CC[C@H](O[C@@H]6O[C@H](CO)[C@@H](O[C@@H]7O[C@@H](C)[C@H](O)[C@@H](O)[C@H]7O)[C@H](O)[C@H]6O[C@@H]6O[C@@H](C)[C@H](O)[C@@H](O)[C@H]6O)C(C)(C)[C@@H]5CC[C@]43C)[C@H]12 | 51.9 | 41.1 |  |  |
